Measured values from different studies.
Protocols differ between the studies behind these lines.

For `N[C@@H](CSSC[C@H](N)C(=O)O)C(=O)O`, the bioavailability was 25.6% (Kunming mouse, plasma; oral, 100 mg/kg).
For `Cc1cccc(C(=O)n2ncc(=O)c3ccccc32)c1`, the half-life was 1.9 h (chemical stability; aqueous buffer; pH 7.3).
`O=C(N1CCC(CNS(=O)(=O)c2ccc(Cl)cc2)CC1)n1cncn1` has a half-life of 0.993 h (chemical stability, HPLC; aqueous buffer; 167 µM, pH 7.4).
`CCc1ccc(Cc2cc([C@@H]3O[C@H](CO)[C@@H](O)[C@H](O)[C@H]3O)cc3c2CCC3)cc1` gave a bioavailability of 89% (male C57BL/6 mouse, plasma; oral, 1 mg/kg).
With `CC[C@H](C)[C@@H]1NC(=O)[C@@](C)(NC(=O)[C@H](CCCNC(=N)N)NC(=O)[C@H](CC(C)C)NC(=O)[C@@H](NC(=O)[C@H](CCC(N)=O)NC(=O)[C@H](CC(C)C)NC(C)=O)[C@@H](C)O)CCCC=CCCC[C@@](C)(C(=O)N[C@@H](CC(C)C)C(=O)N[C@@H](Cc2ccc3ccccc3c2)C(N)=O)NC(=O)[C@H](CCCNC(=N)N)NC(=O)[C@H](CCC(N)=O)NC1=O` the AUC(0-inf) was 146 µg·h/mL (male BALB/c mouse, plasma; subcutaneous, 10 mg/kg).
For `Cc1cccc(C(=O)n2nc(Cl)c(=O)c3ccccc32)c1`, the half-life was 0.642 h (chemical stability; aqueous buffer; pH 7.3).
For `C[C@]1(c2nc3c(C(N)=O)cccc3[nH]2)CCCN1`, the Vd/F was 38 L/kg (male rhesus monkey, plasma; oral, 5 mg/kg, single dose).
`O=C(ON1C(=O)CCC1=O)N1CCC(CNS(=O)(=O)c2ccc(Cl)cc2)CC1` gave a half-life of 1.21 h (chemical stability, HPLC; aqueous buffer; 167 µM, pH 7.4).
